The text below walks through data of ChEMBL document CHEMBL1146535, “New manzamine alkaloids with activity against infectious and tropical parasitic diseases from an Indonesian sponge” (J Nat Prod, 2003).

For orientation: MIC means the least concentration at which growth counts as inhibited. In general, IC50 refers to the midpoint of a concentration-inhibition curve. Usually IC90 stands for the concentration at which the effect reaches the 90% level. By EC50 is commonly meant the concentration at which the effect is half-maximal.

SMILES strings stand for the structures. In brackets after ≈: the same amount, converted by molar mass. Activity calls are given as the source filed them. The rule behind the calls is not given here.

Data set [1] has as its system Mycobacterium tuberculosis. The experiment in a line: Antimycobacterial activity against Mycobacterium tuberculosis H37Rv. The class given is functional.
Data set [2] deals with Plasmodium falciparum. The experiment in a line: Antimalarial activity against Plasmodium falciparum D6. Format: functional, organism-based.
The subject of data set [3] is Plasmodium falciparum. The data set is described as follows: Antimalarial activity against chloroquine-resistant Plasmodium falciparum W2. Format: functional, organism-based.
The subject of another data set is Leishmania donovani. The experiment in a line: Antileishmanial activity against Leishmania donovani promastigotes expressing luciferase. The class given is functional, organism-based. The essentials: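 Transgenic L. donovani promastigote line stably expressing luciferase used as the test organism. Pentamidine and amphotericin B run alongside as reference antileishmanials.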

Another data set concerns Vero. The experiment in a line: Cytotoxicity against african green monkey Vero cells. Format: cell-based. As to conditions: chlorocebus sabaeus.
Data set [4] can be described thus: Cytotoxicity against human […] cells. The class given is functional, cell-based.
Another data set deals with HT-29. The data set is described as follows: Cytotoxicity against human HT-29 cells. Format: functional, cell-based.
Data set [5] can be described thus: Cytotoxicity against human H116 cells. The class given is functional, cell-based.
A short description of data set [6]: Cytotoxicity against mouse MS1 cells. As to conditions: MS-1. Format: cell-based.
Data set [7] relates to Human immunodeficiency virus 1. The data set is described as follows: Antiviral activity against HIV1 in human PBM cells. Format: functional, organism-based. As to conditions: Human immunodeficiency virus 1, PBMC.

`O[C@]12C=C(c3nccc4c3[nH]c3ccccc34)C3CCN(CCCC/C=C\CC1)C[C@@]31C[C@]34CC[C@H](CCCN3[C@H]12)O4` (stereo not given in full) [6-Deoxymanzamine X] came in with an MIC in data set [1] of 1.77 µg/mL (≈ 3.13 µM). In addition, the IC50 is 1.3 µg/mL (≈ 2.3 µM) in the data set on Plasmodium falciparum [2]; 1.4 µg/mL (≈ 2.48 µM) with Plasmodium falciparum [3]; 3.2 µg/mL (≈ 5.67 µM) with Leishmania donovani; 1 µg/mL (≈ 1.77 µM) in data set [4]; 0.5 µg/mL (≈ 0.885 µM) in the data set with HT-29; 0.5 µg/mL (≈ 0.885 µM) in data set [5]. For the same compound, the IC50 in [6] came to 1 µg/mL (≈ 1.77 µM). Besides, the 90% effect level in the data set on Leishmania donovani (IC90) was put at 7.5 µg/mL (≈ 13.3 µM). The compound also came in with an Activity in the data set with Vero of 4760 ng/mL. In data set [7], this compound gave an EC50 of 1600 nM.
On to `O=C1CCCN2[C@@H](CC1)C[C@]13CN4CCCC/C=C\CC[C@](O)(C=C(c5nccc6c5[nH]c5c(O)cccc56)C1CC4)[C@H]23` (stereo not given in full) [MANZAMINE F], for which, in data set [1], inhibition of growth (MIC) required 2.56 µg/mL (≈ 4.41 µM). Also, the Activity entry in the data set on Vero is “Non-toxic”.
In the same order, the values of `O=C1CCCN2[C@@H](CC1)C[C@]13CN4CCCC/C=C\CC[C@](O)(C=C(c5nccc6c5[nH]c5ccccc56)C1CC4)[C@H]23` (stereo not given in full) [MANZAMINE E] are 3.76 µg/mL (≈ 6.66 µM) and “Non-toxic”.
Take `O[C@@H]1CCCN2[C@@H](CC1)C[C@]13CN4CCCC/C=C\CC[C@](O)(C=C(c5nccc6c5[nH]c5ccccc56)[C@@H]1CC4)[C@H]23` [32,33-DIHYDRO-31-HYDROXYMANZAMINE A]: the outcome in the data set with Plasmodium falciparum [2], in the data set with Plasmodium falciparum [3] and in the data set on Leishmania donovani was inactive. The Activity entry in the data set with Vero was “Non-toxic”.
For the compound `c1ccc2c(c1)[nH]c1cnccc12` [NORHARMANE], the outcome in the data set with Plasmodium falciparum [2], with Plasmodium falciparum [3] and in the data set on Leishmania donovani was inactive. Further, in the data set with Vero, the Activity result is listed as “Non-toxic”.
As to `O[C@]12C=C(c3nccc4c3[nH]c3ccccc34)[C@@H]3CCN(CCCC/C=C\CC1)C[C@@]31C[C@@H]3/C=C\CCCCN3[C@H]12` [MANZAMINE A], the MIC in data set [1] is 1.53 µg/mL (≈ 2.79 µM). Moreover, the Activity with Vero came out at 1200 ng/mL. In addition, the EC50 in data set [7] was 590 nM.
As to `O=C1[C@@H]2CCCCCCN2[C@@H]2[C@]13CN1CCCC/C=C\CC[C@]2(O)C=C(c2nccc4c2[nH]c2ccc(O)cc24)[C@@H]3CC1`, the result in the data set on Plasmodium falciparum [2], with Plasmodium falciparum [3] and with Leishmania donovani was inactive. Moreover, in the data set with Vero, the Activity result is “Non-toxic”.
In the case of `Oc1ccc2[nH]c3c(C4=C[C@@]5(O)CC/C=C\CCCCN6CC[C@@H]4[C@@]4(C6)C[C@@]67CC[C@@H](CCCN6[C@H]45)O7)nccc3c2c1` [MANZAMINE X], the IC50 in the data set on Plasmodium falciparum [2] was determined as 0.95 µg/mL (≈ 1.64 µM); in the data set with Plasmodium falciparum [3], 2 µg/mL (≈ 3.44 µM); in the data set with Leishmania donovani it was 5.7 µg/mL (≈ 9.81 µM); in [4] it was 5.1 µg/mL (≈ 8.78 µM); in the data set with HT-29, 0.5 µg/mL (≈ 0.861 µM); in data set [5] it was 5.1 µg/mL (≈ 8.78 µM). Besides, in data set [6], the IC50 turned out to be 5.1 µg/mL (≈ 8.78 µM). Besides, the IC90 in the data set with Leishmania donovani was found to be 11 µg/mL (≈ 18.9 µM). Further, the Activity result in the data set with Vero is “Non-toxic”.
With `O=C1CCCN2[C@@H]3[C@@]45CN6CCCC/C=C\CC[C@]3(C=C(c3nccc7c3[nH]c3ccccc37)[C@@H]4CC6)O[C@@]2(CC1)C5`, in [1], the minimum inhibitory concentration (MIC) came out at 128 µg/mL (≈ 227 µM). Besides, the result in the data set on Plasmodium falciparum [2], with Plasmodium falciparum [3] and with Leishmania donovani was inactive. Moreover, in the data set on Vero, the Activity result is reported as “Non-toxic”.
On to `O=C1NCCc2c1[nH]c1ccccc21`, for which the result in the data set with Plasmodium falciparum [2], in the data set on Plasmodium falciparum [3] and in the data set on Leishmania donovani was inactive. In addition, the Activity result in the data set with Vero was “Non-toxic”.
`O=C(c1c[nH]cn1)c1nccc2c1[nH]c1ccccc12` [DES-N-METHYLXESTOMANZAMINE A]: the result in the data set with Plasmodium falciparum [2] and with Plasmodium falciparum [3] was inactive. Further, in the data set with Leishmania donovani, 35 µg/mL (≈ 133 µM) corresponded to half-maximal inhibition (IC50). In addition, the IC90 with Leishmania donovani was more than 50 µg/mL. For the same compound, the Activity entry with Vero is reported as “Non-toxic”.
`C1=C(c2nccc3c2[nH]c2ccccc23)[C@@H]2CCN3CCCC/C=C\CC[C@]14O[C@@]15/C=C\CCCCN1[C@@H]4[C@]2(C3)C5` [12,34-OXAMANZAMINE A]: the result in the data set on Plasmodium falciparum [3] was inactive. Further, the Activity result in the data set with Vero is listed as “Non-toxic”.
In data set [1], `Oc1cccc2c1[nH]c1c(C3=C[C@@]4(O)CC/C=C\CCCCN5CC[C@@H]3[C@]3(CC6/C=C\CCCCN6[C@H]34)C5)nccc12` (stereo not given in full) showed an MIC of 0.91 µg/mL (≈ 1.61 µM). For the same compound, the Activity with Vero was 1100 ng/mL. Moreover, the midpoint of the response in data set [7], the EC50, lay at 4200 nM.
In the data set with Leishmania donovani, `OC1=C[C@@]2(O)CC/C=C\CCCCN3CC[C@@H]1[C@]1(C[C@@H]4/C=C\CCCCN4[C@H]12)C3` [IRCINOL A] returned an IC50 of 0.9 µg/mL (≈ 2.26 µM) and an IC90 of 1.7 µg/mL (≈ 4.27 µM).
